A short description of series [1]: Inhibition of Hedgehog signaling pathway in mouse NIH/3T3 cells assessed as reduction in Sonic hedgehog-induced Gli luciferase activity after 48 hrs by Dual-luciferase reporter gene assay. The following applies: NIH3T3, 48 h. The class given is cell-based. Summed up: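 NIH3T3 cells stably carrying a Gli-luciferase reporter were grown in DMEM/10% FBS with 1 μg/mL puromycin. They were seeded at 2×10⁴ cells/well and cultured overnight at 37 °C, 5% CO₂. Compounds were added as 8-point serial dilutions (0.05–300 nM) in 0.5% FBS with 0.7 μg/mL Sonic Hh agonist, n = 4 wells, for 48 h. Controls were 0.1% DMSO with or without Shh. Read-out was the Firefly/Renilla luciferase ratio.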

Series [2] in a line: Apparent volume of distribution in Sprague-Dawley rat at 1 mg/kg, iv by LC/MS/MS analysis. The conditions noted are these: in vivo, read-out: Vz. The class given is ADME, organism-based. Summed up: (§1)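 Male SD rats (3; 180–240 g) received a single 1 mg/kg iv dose at a dosing volume of 5 mL/kg. Blood was sampled at 2, 5, 15 and 30 min and at 1, 2, 4, 6, 8, 10 and 24 h, then centrifuged for 5 min at 4 °C. Plasma underwent protein precipitation and LC/MS/MS in SRM mode with an internal standard. Parameters were derived by noncompartmental analysis.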

A short description of series [3]: Clearance in Sprague-Dawley rat at 1 mg/kg, iv by LC/MS/MS analysis. The class given is ADME, organism-based. The following applies: in vivo. In short, it runs like this:
as §1

The nature of series [4]: Cmax in Sprague-Dawley rat at 1 mg/kg, iv by LC/MS/MS analysis. The series is classed as ADME, organism-based. Set-up: dose 1 mg/kg, route intravenous. The following applies: in vivo. In short, it runs like this: as §1
Series [5] can be described thus: Half life in Sprague-Dawley rat at 1 mg/kg, iv by LC/MS/MS analysis. The series is classed as ADME, organism-based. The following applies: in vivo. In short, it runs like this: as §1
The nature of series [6]: AUC in Sprague-Dawley rat at 1 mg/kg, iv by LC/MS/MS analysis. The following applies: in vivo. The class given is ADME, organism-based. In short, it runs like this:
as §1

This note sets out measurements from ChEMBL document CHEMBL4152368, “Novel 4-(2-pyrimidinylamino)benzamide derivatives as potent hedgehog signaling pathway inhibitors” (Bioorg Med Chem, 2018).

Structures are written as SMILES.

Turning to `CCc1cnc(Nc2ccc(C(=O)Nc3cc(CN4CCN(C)CC4)ccc3C)cc2)nc1-c1ccc(OC(F)(F)F)cc1`, the 50% inhibitory concentration (IC50) in series [1] is 2.21 nM.

Turning to `Cc1ccc(OCCN(C)C)cc1NC(=O)c1ccc(Nc2ncc(C)c(-c3ccc(OC(F)(F)F)cc3)n2)cc1`, in series [1], the 50% inhibitory concentration (IC50) turned out to be 1.07 nM.

As to `Cc1ccc(OCCN2CCOCC2)cc1NC(=O)c1ccc(Nc2ncc(C)c(-c3ccccc3)n2)cc1`, the Vd in series [2] was determined as 2.75 L/kg. Also, the IC50 in series [1] worked out at 4.28 nM. In series [3], this compound gave a clearance of 21.5 mL/min/kg. This compound returned a peak concentration (Cmax) in series [4] of 863 ng/mL. The compound further gave a half-life in series [5] of 86.4 min. For the same compound, the area under the curve (AUC) in series [6] is 787 ng·h/mL.

As to `Cc1ccc(CN2CCN(C)CC2)cc1NC(=O)c1ccc(Nc2ncc(C)c(-c3ccccn3)n2)cc1`, the IC50 in series [1] came out at 7.37 nM.

For `Cc1ccc(OCCN2CCOCC2)cc1NC(=O)c1ccc(Nc2ncc(C)c(-c3ccc(OC(F)(F)F)cc3)n2)cc1`, the IC50 in series [1] was found to be 2.45 nM.

`Cc1ccc(CN2CCOCC2)cc1NC(=O)c1ccc(Nc2nccc(-c3cccnc3)n2)cc1`: the Vd in series [2] is 0.7 L/kg. Further, the half-inhibitory concentration (IC50) in series [1] was 29 nM. In series [3], the clearance was 33.6 mL/min/kg. In series [4], this compound gave a Cmax of 2520 ng/mL. Further, the half-life in series [5] is 15 min. Further, the AUC in series [6] came out at 521 ng·h/mL.

Take `Cc1ccc(CN2CCCC2)cc1NC(=O)c1ccc(Nc2ncc(C)c(-n3ccnc3)n2)cc1`: the half-inhibitory concentration (IC50) in series [1] is 21.1 nM.

`Cc1ccc(OCCCN2CCOCC2)cc1NC(=O)c1ccc(Nc2ncc(C)c(-c3ccc(OC(F)(F)F)cc3)n2)cc1`: the concentration for half-maximal inhibition (IC50) in series [1] was 2.14 nM.

Consider `Cc1ccc(CN2CCCCC2)cc1NC(=O)c1ccc(Nc2ncc(C)c(-c3ccccc3)n2)cc1`, for which the IC50 in series [1] is 1.94 nM.

Take `Cc1ccc(CN2CCOCC2)cc1NC(=O)c1ccc(Nc2ncc(C)c(-c3ccccn3)n2)cc1`: the Vd in series [2] amounted to 0.888 L/kg. The concentration for half-maximal inhibition (IC50) in series [1] worked out at 1.89 nM. Besides, the clearance in series [3] was 12.3 mL/min/kg. The compound further registered a Cmax in series [4] of 1540 ng/mL. For the same compound, in series [5], the half-life was 50.4 min. The exposure (AUC) in series [6] turned out to be 1370 ng·h/mL.

Take `CCN(CC)CCCNC(=O)c1ccc(C)c(NC(=O)c2ccc(Nc3ncc(C)c(-c4ccc(OC(F)(F)F)cc4)n3)cc2)c1`: the IC50 in series [1] came out at 0.62 nM.

In the case of `Cc1ccc(CN2CCN(C)CC2)cc1NC(=O)c1ccc(Nc2ncc(C3CC3)c(-c3ccc(OC(F)(F)F)cc3)n2)cc1`, in series [1], the IC50 stood at 1.54 nM.
